Measurements: ChEMBL document CHEMBL4823264, “Efficient Dimerization Disruption of Leishmania infantum Trypanothione Reductase by Triazole-phenyl-thiazoles” (J Med Chem, 2021)
Calls of active or inactive are those of the source. The rule behind the calls is not given here.

What was measured:
[1] = Selectivity index, ratio of EC50 for human HepG2 cells to EC50 for axenic amastigote stage of Leishmania infantum MCAN/ES/89/IPZ229/1/89 infected in human HepG2 cells; assay type: toxicity, cell-based; details: read-out: Ratio EC50
[2] = target: T1, Glutathione reductase, mitochondrial (Homo sapiens) (UniProt P00390); test: Inhibition of recombinant human GR oxidoreductase activity by DTNB-reagent based spectrophotometric method
T1 sequence (whole entry): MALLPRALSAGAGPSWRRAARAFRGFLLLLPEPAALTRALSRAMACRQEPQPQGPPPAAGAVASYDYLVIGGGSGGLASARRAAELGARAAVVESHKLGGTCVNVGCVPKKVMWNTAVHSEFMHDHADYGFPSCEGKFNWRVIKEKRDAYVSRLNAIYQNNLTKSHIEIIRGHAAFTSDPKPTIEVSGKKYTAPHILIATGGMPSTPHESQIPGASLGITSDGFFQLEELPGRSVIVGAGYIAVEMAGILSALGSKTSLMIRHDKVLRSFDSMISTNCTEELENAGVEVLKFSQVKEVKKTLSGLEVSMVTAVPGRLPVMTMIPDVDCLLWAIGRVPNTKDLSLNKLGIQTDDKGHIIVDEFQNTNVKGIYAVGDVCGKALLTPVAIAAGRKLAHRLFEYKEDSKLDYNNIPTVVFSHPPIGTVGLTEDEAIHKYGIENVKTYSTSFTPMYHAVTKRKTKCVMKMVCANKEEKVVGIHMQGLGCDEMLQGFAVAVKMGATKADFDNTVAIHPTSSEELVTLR
Method in brief: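 Recombinant hGR (7 nM) assayed at 37 °C in 40 mM HEPES pH 7.5 with 1 mM EDTA, 60 μM NADP+, 150 μM DTNB, 50 μM GSSG, 300 μM NADPH and 1.75% DMSO. TNB formation followed at 412 nm; at least three independent experiments, nonlinear regression.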

[3] = Selectivity index, ratio of EC50 for human HepG2 cells to EC50 for promastigote stage of Leishmania infantum MCAN/ES/89/IPZ229/1/89 infected in human HepG2 cells; assay type: toxicity, cell-based; details: read-out: Ratio EC50
THP-1 = test: Cytotoxicity against human THP-1 cells at 75 uM by LDH assay; assay type: cell-based; details: thp-1, 75 µM
Method in brief: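 PMA-differentiated (100 ng/mL, 24 h) THP-1 macrophages infected with GFP-expressing amastigotes were exposed to compound, and viability was measured by LDH activity. The maximum concentration assayed was 75 μM. Three independent experiments.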

[4] = target: Trypanothione reductase (Leishmania infantum) (UniProt A4HSF7); test: Inhibition of recombinant His-FLAG-tagged Leishmania infantum TryR dimerization expressed in Escherichia coli […] assessed as reduction in TryR dimer at 20 uM using TS2 as substrate after 16 hrs by ELISA relative to control
Chain of Trypanothione reductase (Leishmania infantum) (A4HSF7 as listed by the source): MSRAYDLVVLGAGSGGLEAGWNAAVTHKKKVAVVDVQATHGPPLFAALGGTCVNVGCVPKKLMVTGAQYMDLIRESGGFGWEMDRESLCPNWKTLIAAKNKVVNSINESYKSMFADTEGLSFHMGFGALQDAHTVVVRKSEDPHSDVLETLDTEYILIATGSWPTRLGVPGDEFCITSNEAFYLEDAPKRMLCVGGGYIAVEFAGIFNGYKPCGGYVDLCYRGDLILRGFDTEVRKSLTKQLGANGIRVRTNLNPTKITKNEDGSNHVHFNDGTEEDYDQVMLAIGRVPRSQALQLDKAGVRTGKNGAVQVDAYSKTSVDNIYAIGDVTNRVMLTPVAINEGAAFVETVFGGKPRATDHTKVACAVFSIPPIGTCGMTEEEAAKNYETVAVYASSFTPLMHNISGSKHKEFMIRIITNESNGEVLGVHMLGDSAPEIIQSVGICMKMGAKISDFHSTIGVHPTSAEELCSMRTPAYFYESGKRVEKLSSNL
Method in brief: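 HIS-FLAG-tagged LiTryR at 400 nM incubated 16 h at 37 °C in 300 mM NaCl, 50 mM Tris pH 8.0 with 3.12–75 μM compound, then centrifuged. Supernatant captured on anti-FLAG plates and detected with anti-HIS-HRP and OPD at 490 nm.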

[5] = Drug uptake in Leishmania infantum promastigotes at 25 uM after 1 hr by fluorescence microscopy analysis; assay type: ADME; details: in vivo
Method in brief: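 Log-phase promastigotes exposed to 25 μM compound for 1 h at 26 °C, fixed in […], mounted on polylysine slides and imaged by fluorescence microscopy for blue compound fluorescence.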

SMILES	selectivity ratio [1]	inhibition [2]	also measured
NCCCCc1cn(-c2ccc(-c3nc(CCc4ccc(Oc5ccccc5)cc4)c(-c4ccccc4)s3)c(OCCN3CCNC3=O)c2)nn1	< 1		
NCCCCc1cn(-c2ccc(-c3nc(CCc4ccc(-c5ccccc5)cc4)c(-c4ccccc4)s3)c(OCCN3CCNC3=O)c2)nn1	1.3		
NCCCCc1cn(-c2ccc(-c3nc(CCc4ccc5ccccc5c4)cs3)c(OCCN3CCNC3=O)c2)nn1		inactive	
COc1cc(-n2cc(CCCCN)nn2)ccc1-c1nc(CCc2ccccc2)cs1			selectivity ratio [3]: 1.8
NCCCCc1cn(-c2ccc(-c3nc(CCc4ccc(-c5ccccc5)cc4)cs3)c(OCCN3CCNC3=O)c2)nn1.O=C(O)C(F)(F)F		inactive	Activity (THP-1): 100%
NCCCCc1cn(-c2ccc(-c3nc(-c4ccccc4)c(-c4ccccc4)s3)c(OCCN3CCNC3=O)c2)nn1		inactive	
NCCCc1cn(-c2ccc(-c3nc(CCc4ccc(-c5ccccc5)cc4)cs3)c(OCCN3CCNC3=O)c2)nn1.O=C(O)C(F)(F)F			Activity (THP-1): 100%
NCCNCc1nccn1-c1ccc(-c2nc(CCc3ccc(-c4ccccc4)cc3)cs2)c(OCCN2CCNC2=O)c1			inhibition [4]: 32%
NCCCCc1cn(-c2ccc(-c3nc(-c4ccccc4)cs3)c(OCCN3CCNC3=O)c2)nn1		inactive	
NCCCCc1cn(-c2ccc(-c3nc(CCc4ccccc4)cs3)c(OCCN3CCNC3=O)c2)nn1.O=C(O)C(F)(F)F		inactive	Drug uptake [5]: Active
NCCCCc1cn(-c2ccc(-c3nc(-c4ccc(Oc5ccccc5)cc4)c(-c4ccccc4)s3)c(OCCN3CCNC3=O)c2)nn1	≥ 3.3		
NCCNCc1nccn1-c1ccc(-c2nc(CCc3ccc4ccccc4c3)cs2)c(OCCN2CCNC2=O)c1	2.1		selectivity ratio [3]: 2.1; inhibition [4]: 26%
COc1cc(-n2cc(CCCCN)nn2)ccc1-c1nc(CCc2ccc(-c3ccccc3)cc2)cs1	1.9		
NCCCCc1cn(-c2ccc(-c3nc(-c4ccc(-c5ccccc5)cc4)c(-c4ccccc4)s3)c(OCCN3CCNC3=O)c2)nn1	1.8		
